Assay results from different studies.
Each line is one published result; the experiments were not run side by side.
USP28: Ubiquitin carboxyl-terminal hydrolase 28 (USP28, Homo sapiens, UniProt Q96RU2)
sapA: sapA (Haemophilus influenzae, UniProt Q4QL73)

Compound | target | assay | quantity | value
CCC(C(=O)Nc1cc(NC2CCNC2)ccc1C)n1cc(Br)cc2nc(SCc3ccc(F)cc3)nc1-2 (stereo not drawn) | USP28 | enzyme activity, inhibitor | IC50 | > 100000 nM
CNC(=O)c1ccc(-c2cnn3ccc(C(=O)N(C)c4ccc(Cl)c(C(=O)OC)c4)cc23)cc1 | TGF-beta receptor type-1 (TGFBR1, Homo sapiens, UniProt P36897) | enzyme activity, inhibitor | IC50 | > 30000 nM
CC[C@H](C)[C@H](NC(C)=O)C(=O)N[C@@H](CCC(=O)O)C(=O)N[C@H](C(=O)N[C@H](C=O)CC(=O)O)[C@@H](C)O | Caspase-1 (CASP1, Homo sapiens, UniProt P29466) | enzyme activity, inhibitor | IC50 | 27.5 nM
C[C@@H](O)[C@H](NC(=O)CNC(=O)[C@H](Cc1ccc(O)cc1)NC(=O)[C@H](CCCNC(=N)N)NC(=O)[C@@H](N)CO)C(=O)O | sapA | binding | Kd | 31 nM
COC(=O)c1cc(N(C)C(=O)c2ccn3ncc(-c4ccc(C(=O)O)cc4)c3c2)ccc1Cl | Hepatocyte growth factor receptor (MET, Homo sapiens, UniProt P08581) | enzyme activity, inhibitor | IC50 | > 30000 nM
C[C@@H](O)[C@H](NC(=O)CNC(=O)[C@H](Cc1ccc(O)cc1)NC(=O)[C@H](CO)NC(=O)[C@@H](N)CCCNC(=N)N)C(=O)O | sapA | binding | Kd | 139 nM
CCC(C(=O)Nc1cc(NC2CCNCC2)ccc1C)n1cc(Cl)cc2nc(SCc3ccc(F)cc3)nc1-2 (stereo not drawn) | Ubiquitin carboxyl-terminal hydrolase 7 (USP7, Homo sapiens, UniProt Q93009) | enzyme activity, inhibitor | IC50 | > 100000 nM
NCCCC[C@H](NC(=O)[C@@H]1CCCN1)C(=O)N[C@@H](CO)C(=O)N[C@@H](CCC(=O)O)C(=O)N[C@@H](CCC(N)=O)C(=O)O | sapA | binding | Kd | 28 nM
CCC(C(=O)Nc1cc(NC2COC2)ccc1C)n1cc(Br)cc2nc(SCc3ccc(F)cc3)nc1-2 (stereo not drawn) | USP28 | enzyme activity, inhibitor | IC50 | > 100000 nM
